Laboratory results taken from ChEMBL document CHEMBL1153486, “Discovery of a class of potent gap-junction modifiers as novel antiarrhythmic agents” (Bioorg Med Chem Lett, 2009).
Blank lines part the entries; values can stand above or below the molecule they belong to. The source made the active and inactive calls. The rule behind the calls is not given here.

Columns and labels:
[1] = system: Mus musculus; experiment: Antiarrhythmic activity in calcium chloride-induced mouse arrhythmia model assessed as prolongation of time to conduct cardiac block at 10 pmol/kg, iv relative to control; assay type: functional, Heart
Outline: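 Mice received an intravenous infusion of CaCl2 after IV test compound. The read-out was time to cardiac conduction block, expressed as percent increase over control. Values are means of at least three experiments with standard deviation.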

[2] = Stability in rat plasma after 3 hrs; assay type: ADME, cell-free; settings: read-out: Stability
Outline: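 Rat plasma incubation for 3 h; stability reported as percent of compound remaining.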

[3] = Cmax in CD1 mouse at 5 mg/kg, po; assay type: ADME, organism-based; design: dose 5 mg/kg, route oral; settings: in vivo
Outline: (§1)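 CD-1 mice were dosed IV at a nominal 1 mg/kg (actual 0.77 mg/kg or 1.6 mg/kg for some compounds) and PO at 5 mg/kg. Parameters were derived from mean drug concentration, N = 3 animals/time point.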

[4] = Volume of distribution at steady state in CD1 mouse at 1 mg/kg, iv; assay type: ADME, organism-based; design: dose 1 mg/kg, route intravenous; settings: in vivo, read-out: Vdss; outline: as §1
[5] = Tmax in CD1 mouse at 5 mg/kg, po; assay type: ADME, organism-based; design: dose 5 mg/kg, route oral; settings: in vivo; outline: as §1
[6] = system: Mus musculus; experiment: Antiarrhythmic activity in calcium chloride-induced mouse arrhythmia model assessed as prolongation of time to conduct cardiac block at 1 to 30 mg/kg, po relative to control; assay type: functional, organism-based; settings: Heart
Outline: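 Compounds were given orally at 1–30 mg/kg to mice, which then received an intravenous CaCl2 infusion. The read-out was prolongation of time to conduction block versus control.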

[7] = Oral bioavailability in CD1 mouse at 5 mg/kg; assay type: ADME, organism-based; settings: in vivo; outline: as §1
[8] = Half life in CD1 mouse at 5 mg/kg, po; assay type: ADME, organism-based; design: dose 5 mg/kg, route oral; settings: in vivo; outline: as §1
[9] = biological target: Voltage-gated inwardly rectifying potassium channel KCNH2 (Homo sapiens, UniProt Q12809); experiment: Inhibition of human ERG
Sequence of Voltage-gated inwardly rectifying potassium channel KCNH2 (Q12809 whole entry): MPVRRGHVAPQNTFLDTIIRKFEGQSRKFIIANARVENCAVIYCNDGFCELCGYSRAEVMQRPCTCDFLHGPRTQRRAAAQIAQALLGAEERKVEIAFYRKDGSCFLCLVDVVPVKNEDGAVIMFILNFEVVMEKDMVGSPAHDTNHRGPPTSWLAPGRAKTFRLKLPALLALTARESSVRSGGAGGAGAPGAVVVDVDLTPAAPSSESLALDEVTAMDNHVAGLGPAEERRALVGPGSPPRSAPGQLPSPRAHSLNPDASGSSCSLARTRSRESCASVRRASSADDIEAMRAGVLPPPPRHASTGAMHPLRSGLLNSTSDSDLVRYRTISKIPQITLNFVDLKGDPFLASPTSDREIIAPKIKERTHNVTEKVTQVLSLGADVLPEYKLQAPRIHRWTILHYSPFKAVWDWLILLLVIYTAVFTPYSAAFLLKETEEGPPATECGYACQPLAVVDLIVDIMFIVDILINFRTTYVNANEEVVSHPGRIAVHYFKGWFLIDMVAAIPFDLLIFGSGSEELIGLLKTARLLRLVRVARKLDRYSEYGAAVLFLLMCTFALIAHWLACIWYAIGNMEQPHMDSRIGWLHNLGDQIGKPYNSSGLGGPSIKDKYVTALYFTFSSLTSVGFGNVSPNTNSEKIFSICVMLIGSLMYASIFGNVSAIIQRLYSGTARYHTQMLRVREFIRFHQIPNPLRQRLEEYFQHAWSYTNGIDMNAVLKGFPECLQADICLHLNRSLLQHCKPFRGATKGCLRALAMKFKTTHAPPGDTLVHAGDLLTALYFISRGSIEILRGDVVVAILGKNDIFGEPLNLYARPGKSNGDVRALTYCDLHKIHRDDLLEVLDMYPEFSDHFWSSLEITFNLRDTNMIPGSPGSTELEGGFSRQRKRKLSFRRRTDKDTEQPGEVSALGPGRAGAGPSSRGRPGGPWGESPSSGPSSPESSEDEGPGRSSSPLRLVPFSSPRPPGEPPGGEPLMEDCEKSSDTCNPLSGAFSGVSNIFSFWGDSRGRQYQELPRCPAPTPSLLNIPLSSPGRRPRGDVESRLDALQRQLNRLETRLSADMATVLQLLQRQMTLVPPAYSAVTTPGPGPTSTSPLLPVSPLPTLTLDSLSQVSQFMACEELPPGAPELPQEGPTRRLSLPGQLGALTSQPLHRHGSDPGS

[10] = Half life in CD1 mouse at 1 mg/kg, iv; assay type: ADME, organism-based; design: dose 1 mg/kg, route intravenous; settings: in vivo; outline: as §1
[11] = Metabolic stability in rat liver microsomes assessed as half life; assay type: ADME, Microsome
[12] = Clearance in CD1 mouse at 1 mg/kg, iv; assay type: ADME, organism-based; design: dose 1 mg/kg, route intravenous; settings: in vivo; outline: as §1
[13] = Inhibition of CYP450; assay type: ADME
[14] = Metabolic stability in human liver microsomes assessed as half life; assay type: ADME, Microsome
[15] = AUC in CD1 mouse at 5 mg/kg, po; assay type: ADME, organism-based; design: dose 5 mg/kg, route oral; settings: plasma; outline: as §1
[16] = Half life in dog at 5 mg/kg, po; assay type: ADME, organism-based, Canis lupus familiaris; design: dose 5 mg/kg, route oral; settings: in vivo
Outline: (§2)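 Dogs were dosed IV at 1 mg/kg and PO at 5 mg/kg; one compound was given 2.3 mg/kg IV and 7.8 mg/kg oral. Values are means of at least three animals, or two animals where no SD is given.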

[17] = AUC in dog at 5 mg/kg, po; assay type: ADME, organism-based, Canis lupus familiaris; design: dose 5 mg/kg, route oral; settings: plasma; outline: as §2
[18] = Cmax in dog at 5 mg/kg, po; assay type: ADME, organism-based, Canis lupus familiaris; design: dose 5 mg/kg, route oral; settings: in vivo; outline: as §2
[19] = system: Canis familiaris; experiment: Half life in dog at 1 mg/kg, iv; assay type: ADME, organism-based, Canis lupus familiaris; design: dose 1 mg/kg, route intravenous; settings: in vivo; outline: as §2
[20] = Cmax in CD1 mouse at 0.77 mg/kg, po; assay type: ADME, organism-based; design: dose 0.77 mg/kg, route oral; settings: in vivo
[21] = Half life in CD1 mouse at 0.77 mg/kg, iv; assay type: ADME, organism-based; design: dose 0.77 mg/kg, route intravenous; settings: in vivo; outline: as §1
[22] = Oral bioavailability in dog at 5 mg/kg; assay type: ADME, organism-based, Canis lupus familiaris; settings: in vivo; outline: as §2
[23] = system: Canis familiaris; experiment: Volume of distribution at steady state in dog at 1 mg/kg, iv; assay type: ADME, organism-based, Canis lupus familiaris; design: dose 1 mg/kg, route intravenous; settings: in vivo; outline: as §2
[24] = Half life in CD1 mouse at 0.77 mg/kg, po; assay type: ADME, organism-based; design: dose 0.77 mg/kg, route oral; settings: in vivo
[25] = system: Mus musculus; experiment: AUC in CD1 mouse at 5 mg/kg, po; settings: in vivo
[26] = Volume of distribution at steady state in CD1 mouse at 0.77 mg/kg, iv; assay type: ADME, organism-based; design: dose 0.77 mg/kg, route intravenous; settings: in vivo, read-out: Vdss; outline: as §1
[27] = system: Mus musculus; experiment: Oral bioavailability in CD1 mouse at 0.77 mg/kg; assay type: ADME, organism-based; settings: in vivo
[28] = Tmax in CD1 mouse at 0.77 mg/kg, po; assay type: ADME, organism-based; design: dose 0.77 mg/kg, route oral; settings: in vivo
[29] = system: Mus musculus; experiment: Antiarrhythmic activity in calcium chloride-induced mouse arrhythmia model assessed as prolongation of time to conduct cardiac block at 20 pmol/kg, iv relative to control; assay type: functional, Heart
Outline: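 A medium-throughput IV screen in the mouse CaCl2 infusion arrhythmia model (n = 7–11). Time to conduction block was expressed as percent of saline control.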

[30] = Tmax in dog at 5 mg/kg, po; assay type: ADME, organism-based, Canis lupus familiaris; design: dose 5 mg/kg, route oral; settings: in vivo
[31] = Cmax in CD1 mouse at 5 mg/kg, po; settings: in vivo
[32] = Tmax in dog at 7.8 mg/kg, po; assay type: ADME, organism-based, Canis lupus familiaris; design: dose 7.8 mg/kg, route oral; settings: in vivo
[33] = system: Mus musculus; experiment: Oral bioavailability in CD1 mouse at 1.6 mg/kg; assay type: ADME, organism-based; settings: in vivo
[34] = Half life in CD1 mouse at 1.6 mg/kg, iv; assay type: ADME, organism-based; design: dose 1.6 mg/kg, route intravenous; settings: in vivo; outline: as §1
[35] = Cmax in dog at 7.8 mg/kg, po; assay type: ADME, organism-based, Canis lupus familiaris; design: dose 7.8 mg/kg, route oral; settings: in vivo; outline: as §2
[36] = Half life in CD1 mouse at 5 mg/kg, po; settings: in vivo
[37] = Oral bioavailability in dog at 7.8 mg/kg; assay type: ADME, organism-based, Canis lupus familiaris; settings: in vivo; outline: as §2
[38] = Volume of distribution at steady state in CD1 mouse at 1.6 mg/kg, iv; assay type: ADME, organism-based; design: dose 1.6 mg/kg, route intravenous; settings: in vivo, read-out: Vdss; outline: as §1
[39] = Volume of distribution at steady state in dog at 2.3 mg/kg, iv; assay type: ADME, organism-based, Canis lupus familiaris; design: dose 2.3 mg/kg, route intravenous; settings: in vivo, read-out: Vdss; outline: as §2
[40] = Half life in dog at 7.8 mg/kg, po; assay type: ADME, organism-based, Canis lupus familiaris; design: dose 7.8 mg/kg, route oral; settings: in vivo; outline: as §2
[41] = AUC in dog at 7.8 mg/kg, po; assay type: ADME, organism-based, Canis lupus familiaris; design: dose 7.8 mg/kg, route oral; settings: plasma; outline: as §2
[42] = Tmax in CD1 mouse at 5 mg/kg, po; settings: in vivo
[43] = system: Mus musculus; experiment: AUC in CD1 mouse at 5 mg/kg, po; settings: in vivo; remark: listed apart in the source
[44] = Half life in dog at 2.3 mg/kg, iv; assay type: ADME, organism-based, Canis lupus familiaris; design: dose 2.3 mg/kg, route intravenous; settings: in vivo; outline: as §2
[45] = Clearance in dog at 2.3 mg/kg, iv; assay type: ADME, organism-based, Canis lupus familiaris; design: dose 2.3 mg/kg, route intravenous; settings: in vivo; outline: as §2

Structure (SMILES): CC(C)NC(=O)[C@@H]1C[C@@H](NC(=O)c2ccccc2)CN1C(=O)CN
Cmax [3]: 44 ng/mL
Vd [4]: 2 L/kg
Activity [1]: 162%
Tmax [5]: 0.25 h
Activity [6]: Active
bioavailability [7]: 6%
half-life [8]: 1.6 h
Activity [9]: Not Active
half-life [10]: 0.9 h
half-life [11]: > 0.5 h
clearance [12]: 58 mL/min/kg
Activity [13]: Not Active
remaining at 3 h [2]: 100%
half-life [14]: > 0.5 h
AUC [15]: 90 ng·h/mL

Structure (SMILES): NCC(=O)N1C[C@H](NC(=O)c2ccccc2)C[C@H]1C(=O)O [DANEGAPTIDE]
half-life [16]: 4 h
Activity [1]: 206.6%
AUC [17]: 4790 ng·h/mL
Cmax [18]: 799 ng/mL
t1/2 [19]: 6.3 h
Cmax [20]: 26 ng/mL
half-life [21]: 1.6 h
bioavailability [22]: 14%
Vdss [23]: 8 L/kg
half-life [24]: 1.9 h
AUC [25]: 73 ng·h/mL
Vd [26]: 2.7 L/kg
F [27]: 6%
remaining at 3 h [2]: 93%
Tmax [28]: 0.5 h
Activity [29]: 149.8%
Tmax [30]: 1.1 h

Structure (SMILES): O=CNCC(=O)N1C[C@H](NC(=O)c2ccccc2)C[C@H]1C(=O)O
Cmax [31]: 89 ng/mL
Activity [1]: 170.4%
Tmax [32]: 1.4 h
F [33]: 2%
Activity [6]: Active
half-life [34]: 0.4 h
Cmax [35]: 737 ng/mL
half-life [36]: 1.4 h
Activity [9]: Not Active
bioavailability [37]: 13%
Vd [38]: 0.2 L/kg
half-life [11]: > 0.5 h
Vd [39]: 0.4 L/kg
Activity [13]: Not Active
half-life [40]: 6.2 h
AUC [41]: 3820 ng·h/mL
Tmax [42]: 0.25 h
AUC [43]: 144 ng·h/mL
half-life [44]: 1.5 h
remaining at 3 h [2]: 100%
half-life [14]: > 0.5 h
clearance [45]: 5 mL/min/kg

Structure (SMILES): CC(=O)NCC(=O)N1C[C@H](NC(=O)c2ccccc2)C[C@H]1C(=O)O
Cmax [3]: 38 ng/mL
Vd [4]: 0.3 L/kg
Activity [1]: 165.7%
Tmax [5]: 0.25 h
Activity [6]: Active
bioavailability [7]: 2%
half-life [8]: 1.2 h
Activity [9]: Not Active
half-life [10]: 0.3 h
half-life [11]: > 0.5 h
clearance [12]: 24 mL/min/kg
Activity [13]: Not Active
remaining at 3 h [2]: 100%
half-life [14]: > 0.5 h
AUC [15]: 66 ng·h/mL

Structure (SMILES): CC(C)(C)OC(=O)NCC(=O)N1C[C@H](NC(=O)c2ccccc2)C[C@H]1C(=O)O
Activity [1]: 156.2%
remaining at 3 h [2]: 100%

More lines, main results first:

remaining at 3 h [2]: 81%
Structure (SMILES): NCC(=O)N1C[C@H](NC(=O)c2ccccc2)C[C@H]1C(=O)NC1CCOCC1
Activity [1]: 99.4%

remaining at 3 h [2]: 100%
Structure (SMILES): NCC(=O)N1C[C@H](NC(=O)c2ccccc2)C[C@H]1C(=O)N[C@@H]1CCOC1
Activity [1]: 143.5%

remaining at 3 h [2]: 27%
Structure (SMILES): NCC(=O)N1C[C@H](NC(=O)c2ccccc2)C[C@H]1C(N)=O
Activity [1]: 193.2%

remaining at 3 h [2]: 100%
Structure (SMILES): CCNC(=O)[C@@H]1C[C@@H](NC(=O)c2ccccc2)CN1C(=O)CN
Activity [1]: 137.2%
